Experimental data from ChEMBL document CHEMBL4311988, “Identification of novel non-nucleoside vinyl-stilbene analogs as potent norovirus replication inhibitors with a potential host-targeting mechanism” (Eur J Med Chem, 2019).
Calls of active or inactive are those of the source. The rule behind the calls is not given here.

Experiments:
Norovirus [1] = test: Antiviral activity against human norovirus infected in human HG23 cells assessed as inhibition of viral replication at 10 uM after 3 days by qRT-PCR analysis relative to control; type: functional; set-up: scale not given: the % may be the effect or the level left
[2] = Cytotoxicity against human HG23 cells assessed as cell viability at 10 uM after 3 days by tetrazolium dye based assay relative to control; settings: read-out: Activity
In short: (§1)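 HG23 cells were treated with DMSO or compound for 3 days, at 10 μM for single-point testing or across a dose range for CC50. Viability was read with a tetrazolium salt (EZ-CYTOX) reagent. Values are means of the most representative triplicate experiment with standard deviations.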

[3] = Metabolic stability in mouse liver microsomes assessed as compound remaining at 1 uM preincubated for 5 mins followed by NADPH addition and measured after 30 mins in presence of NADPH relative to control; type: ADME, Microsome; settings: read-out: Stability
In short: (§2)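 Human or mouse liver microsomes (0.5 mg/ml) in 0.1 M phosphate buffer pH 7.4 were preincubated with compound at 1 μM for 5 min at 37 °C. An NADPH regeneration system was then added or omitted, and incubation continued 30 min at 37 °C. Reactions were stopped with acetonitrile containing internal standard. Parent compound remaining was measured by LC-MS/MS (C18 column, 0.1% formic acid water/acetonitrile).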

[4] = Metabolic stability in human liver microsomes assessed as compound remaining at 1 uM preincubated for 5 mins followed by NADPH addition and measured after 30 mins by LC-MS/MS analysis relative to control; type: ADME, Microsome; settings: read-out: Stability; in short: as §2
[5] = Metabolic stability in mouse liver microsomes assessed as compound remaining at 1 uM after 30 mins in absence of NADPH by LC-MS/MS analysis relative to control; type: ADME, Microsome; settings: read-out: Stability; in short: as §2
[6] = Metabolic stability in human liver microsomes assessed as compound remaining at 1 uM after 30 mins in absence of NADPH by LC-MS/MS analysis relative to control; type: ADME, Microsome; settings: read-out: Stability; in short: as §2
[7] = Therapeutic index, ratio of CC50 for cytotoxicity against human HG23 cells harboring human norovirus replicons to EC50 for antiviral activity against norovirus infected in human HG23 cells; type: toxicity, cell-based; settings: read-out: Ratio CC50/EC50
Norovirus [8] = test: Antiviral activity against human norovirus infected in HG23 cells assessed as inhibition of neomycin phosphotransferase protein expression after 3 days by Western blot analysis; type: functional, organism-based; settings: HG23, 72 h
In short: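 HG23 replicon cells were given DMSO or increasing compound concentrations for 3 days. Whole-cell RIPA extracts were quantified by Bradford assay and equal protein amounts run on SDS-PAGE. Blots on PVDF were probed with rabbit anti-neomycin phosphotransferase (1:500), with anti-HSF-1 (1:1000) on blots. EC50 came from dose-response; values are means of a representative triplicate experiment.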

Norovirus [9] = test: Antiviral activity against human norovirus infected in human HG23 cells assessed as inhibition of viral replication after 3 days by qRT-PCR analysis; type: functional, organism-based; settings: HG23, 72 h
[10] = Cytotoxicity against human HG23 cells assessed as reduction in cell viability after 3 days by tetrazolium dye based assay; in short: as §1
Norovirus GII.4 = test: Inhibition of norovirus GII.4 RNA-dependent RNA polymerase using poly(C)RNA as substrate incubated for 10 mins and measured after 15 mins by picogreen staining based assay
In short: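 Recombinant human norovirus GII.4 Sydney 2012 RdRp (400 ng) was preincubated with compound (10 μM) or DMSO (0.5% v/v) for 10 min at 25 °C. It was then added to 5 μM rGTP, 6 μg/mL poly(C), 2.5 mM MnCl₂, 5 mM DTT, 0.01% BSA and 0.005% Tween 20 in 20 mM Tris-HCl pH 7.5. After 15 min at 25 °C, reactions were stopped with 10 mM EDTA and dsRNA quantified by PicoGreen fluorescence (ex 480/em 520). Two independent experiments were run in triplicate.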

[11] = biological target: T1, Heat shock factor protein 1 (Homo sapiens) (UniProt Q00613); test: Activation of HSF-1 in human HG23 cells transfected with human norovirus after 72 hrs by dual-luciferase reporter gene assay; type: cell-based
T1 sequence (whole entry): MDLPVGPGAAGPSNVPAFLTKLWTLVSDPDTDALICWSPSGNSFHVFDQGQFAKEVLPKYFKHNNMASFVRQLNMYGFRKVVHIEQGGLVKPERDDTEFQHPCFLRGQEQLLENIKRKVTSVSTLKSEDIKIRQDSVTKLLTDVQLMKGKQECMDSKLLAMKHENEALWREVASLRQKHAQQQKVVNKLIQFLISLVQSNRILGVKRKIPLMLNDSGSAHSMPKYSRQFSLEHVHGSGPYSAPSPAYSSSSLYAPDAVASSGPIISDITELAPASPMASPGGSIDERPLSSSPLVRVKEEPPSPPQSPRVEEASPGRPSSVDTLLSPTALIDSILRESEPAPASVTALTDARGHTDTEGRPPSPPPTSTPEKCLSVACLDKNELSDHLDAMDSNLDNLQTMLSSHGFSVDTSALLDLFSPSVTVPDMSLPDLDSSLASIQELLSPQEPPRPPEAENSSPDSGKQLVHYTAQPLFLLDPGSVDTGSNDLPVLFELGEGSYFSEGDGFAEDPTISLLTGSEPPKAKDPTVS
In short: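 HG23 cells carrying the NV replicon were transfected with a Cignal finder reporter array and then given DMSO or 10 μM test compound for 72 h. Luciferase activity for each pathway was read with a dual-luciferase reagent.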

| Compound | Activity (Norovirus [1]) [%] | viability at 72 h, 10 µM [2] [%] | other results |
| --- | --- | --- | --- |
| C=Cc1c(OC)cc(/C=C/c2ccc(C(=O)Nc3ccc(C(F)(F)F)cc3)cc2)cc1OC | 70.8 | 92.5 | – |
| C=Cc1c(OC)cc(/C=C/c2cc(OC)cc(OC)c2)cc1OC | 43.4 | 99.6 | – |
| C=Cc1c(OC)cc(/C=C/c2ccc(C(=O)O)cc2)cc1OC | 81.3 | 112 | – |
| C=Cc1c(OC)cc(/C=C/c2ccc(C(=O)NCCc3ccncc3)cc2)cc1OC | 15.4 | 100 | remaining at 0.5 h, 1 µM [3]: 67.7%; remaining at 0.5 h, 1 µM [4]: 20%; remaining at 0.5 h, 1 µM [5]: 88.4%; remaining at 0.5 h, 1 µM [6]: 92.1%; selectivity ratio [7]: > 50; EC50 (Norovirus [8]): 0.71 µM; EC50 (Norovirus [9]): 2 µM; CC50 at 72 h [10]: > 100 µM; inhibition (Norovirus GII.4): inactive |
| C=Cc1c(OC)cc(/C=C/c2ccc(C(=O)N3CCN(Cc4ccc(F)cc4)CC3)cc2)cc1OC | 12.1 | 55.7 | – |
| COc1cc(/C=C/c2cc(OC)c(CCO)c(OC)c2)cc(OC)c1 | 272.8 | 99.8 | – |
| C=Cc1c(OC)cc(/C=C/c2ccc(C(=O)OCc3ccc(C(F)(F)F)cc3)cc2)cc1OC | 58.4 | 109 | – |
| C=Cc1ccc(/C=C/c2ccccc2)cc1 | 26.5 | 102 | – |
| C#CCOC(=O)c1ccc(/C=C/c2cc(OC)c(C=C)c(OC)c2)cc1 | 71.3 | 103 | – |
| C=Cc1c(OC)cc(/C=C/c2ccc(C(=O)NCCc3c[nH]c4ccccc34)cc2)cc1OC | 46.6 | 106 | – |
| C=Cc1c(OC)cc(/C=C/c2ccc(C(=O)NCCc3ccc(O)cc3)cc2)cc1OC | 40.8 | 103 | – |
| C=Cc1c(OC)cc(/C=C/c2ccc(C(=O)N3CCN(CCO)CC3)cc2)cc1OC | 110.4 | 93.3 | – |
| C=Cc1c(OC)cc(/C=C/c2ccc(C(=O)NCCc3ccccc3)cc2)cc1OC | 28.4 | 99.7 | – |
| COc1ccc(CCN(C)CCCC(C#N)(c2ccc(OC)c(OC)c2)C(C)C)cc1OC (stereo not given) [VERAPAMIL] | – | – | remaining at 0.5 h, 1 µM [4]: 13.6% |
| C=Cc1c(OC)cc(/C=C/c2ccc(C(=O)NCc3ccco3)cc2)cc1OC | 33.8 | 109 | – |
| C=Cc1c(OC)cc(/C=C/c2ccccc2C(F)(F)F)cc1OC | 83.2 | 99.7 | – |
| C=Cc1c(OC)cc(/C=C/c2ccc(F)cc2)cc1OC | 38.4 | 93.2 | – |
| COc1cc(/C=C/c2cc(OC)cc(OC)c2)cc(OC)c1 | 119 | 99.2 | – |
| Brc1ccc(/C=C/c2ccccc2)cc1 | 54.5 | 130 | – |

| Compound | Activity (Norovirus [1]) [%] | viability at 72 h, 10 µM [2] [%] | other results |
| --- | --- | --- | --- |
| C=Cc1c(OC)cc(/C=C/c2ccc(C(=O)NCCc3ccccn3)cc2)cc1OC | 13.5 | 96.3 | remaining at 0.5 h, 1 µM [3]: 38.3%; remaining at 0.5 h, 1 µM [4]: 44.1%; remaining at 0.5 h, 1 µM [5]: 83.1%; remaining at 0.5 h, 1 µM [6]: > 100%; selectivity ratio [7]: > 69; EC50 (Norovirus [8]): 1.97 µM; EC50 (Norovirus [9]): 1.44 µM; CC50 at 72 h [10]: > 100 µM; inhibition (Norovirus GII.4): inactive |
| C=Cc1c(OC)cc(/C=C/c2ccc(C(=O)N3CCN(Cc4ccc(OC)cc4)CC3)cc2)cc1OC | 30.4 | 21.5 | – |
| C=Cc1c(OC)cc(/C=C/c2ccc(C(=O)OCc3ccc(F)cc3)cc2)cc1OC | 36 | 101 | – |
| C=Cc1c(OC)cc(/C=C/c2ccc(C(F)(F)F)cc2)cc1OC | 19.4 | 97.5 | selectivity ratio [7]: > 2.2; EC50 (Norovirus [8]): 8 µM; EC50 (Norovirus [9]): 4.4 µM; CC50 at 72 h [10]: > 10 µM |
| C=Cc1c(OC)cc(/C=C\c2ccc(C(=O)N3CCN(Cc4ccc(C(F)(F)F)cc4)CC3)cc2)cc1OC | 64.9 | 90.9 | – |
| OCCc1ccc(/C=C/c2ccccc2)cc1 | 43.2 | 101 | – |
| C=CCNC(=O)c1ccc(/C=C/c2cc(OC)c(C=C)c(OC)c2)cc1 | 62.4 | 91.6 | – |
| C=Cc1ccc(/C=C/c2cc(OC)cc(OC)c2)cc1 | 77.1 | 138 | – |
| C=Cc1c(OC)cc(/C=C/c2ccc(C(=O)N3CCN(C(C)C)CC3)cc2)cc1OC | 55.3 | 60.5 | – |
| COc1cc(/C=C/c2cc(O)c(CCO)c(O)c2)cc(OC)c1 | 200.8 | 99 | – |
| C=Cc1c(OC)cc(/C=C/c2ccc(C(=O)OC)cc2)cc1OC | 58.2 | 111 | – |
| C=Cc1c(OC)cc(/C=C/c2cccc(C(F)(F)F)c2)cc1OC | 66.6 | 98.4 | – |
| CCc1c(OC)cc(/C=C/c2cc(OC)cc(OC)c2)cc1OC | 94 | 69.3 | – |
| C=Cc1c(OC)cc(CCc2ccc(C(=O)N3CCN(Cc4ccc(C(F)(F)F)cc4)CC3)cc2)cc1OC | 132.1 | 77.3 | – |
| COc1cc(/C=C/c2cc(OC)c(Br)c(OC)c2)cc(OC)c1 | 184.9 | 99.7 | – |
| C=Cc1c(OC)cc(/C=C/c2ccc(C(=O)OCc3ccccc3)cc2)cc1OC | 134.9 | 106 | – |
| C=Cc1c(OC)cc(/C=C/c2ccc(OCOC)cc2)cc1OC | 165.7 | 97.5 | – |
| C[C@@]1(O)[C@H](O)[C@@H](CO)O[C@H]1n1ccc(N)nc1=O | 24.8 | 78.5 | selectivity ratio [7]: 3.1; EC50 (Norovirus [8]): 4.8 µM; EC50 (Norovirus [9]): 4 µM; CC50 at 72 h [10]: 12.2 µM; Activity [11]: Active |
